Columns and labels:
[1] = Aqueous solubility in water after 24 hrs by HPLC analysis; assay type: physicochemical
Summary of the method: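 Water (10 mL) added to the solid; sonicated 5 min, then stirred 24 h in a 25 °C water bath. Centrifuged at 10 000 rpm for 10 min, supernatant membrane-filtered and quantified by HPLC.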

[2] = Chemical stability in phosphate buffer solution at pH 1.10 to 12.02 at 37 degC up to 24 hrs by HPLC analysis; assay type: physicochemical; conditions: pH 1.1, 24 h
Summary of the method: (§1)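 Phosphate buffers at pH 1.10, 4.02, 6.84, 9.14 and 12.02, held at 37 °C and at 60 °C. Remaining compound quantified by HPLC at 0, 1, 2, 4, 8, 16 and 24 h.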

[3] = Chemical stability in phosphate buffer solution at pH 1.10 to 6.84 at 60 degC up to 24 hrs by HPLC analysis; assay type: physicochemical; conditions: pH 1.1, 24 h; summary of the method: as §1
Plasma = test: Stability in mouse plasma up to 12 hrs by HPLC analysis; assay type: ADME, cell-free
Summary of the method: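 Aqueous compound solution (1.0 mL, 50 stock) added to 5 mL mouse plasma, kept at 37 ± 1 °C. 200 aliquots taken at 0, 1, 2, 4, 8 and 12 h, mixed with 400 acetonitrile for 5 min, centrifuged at 10 000 rpm for 5 min, and supernatant analysed by HPLC.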

Mus musculus [4] = test: Hepatoprotective activity in Kunming mouse assessed as reduction of CCL4-induced increase of serum ALT level at 1 mg/kg, ip administered 0.5 hrs before CCL4 challenge measured after 16 hrs; assay type: functional; conditions: route intraperitoneal
Summary of the method: (§2)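 Adult male Kunming mice (20–22 g), fasted the day before, in groups of ten. Compound given ip at 1, 2 or 4 mg/kg, followed 0.5 h later by ip CCl₄ (5 mL/kg as 0.2% peanut oil solution). Controls: saline alone, and CCl₄ alone. Orbital blood taken at 16 h; serum assayed for ALT and AST. Mean ± S.D., compared with the CCl₄ group.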

Mus musculus [5] = test: Hepatoprotective activity in Kunming mouse assessed as reduction of CCL4-induced increase of serum AST level at 1 mg/kg, ip administered 0.5 hrs before CCL4 challenge measured after 16 hrs; assay type: functional; conditions: route intraperitoneal; summary of the method: as §2
Mus musculus [6] = test: Hepatoprotective activity in Kunming mouse assessed as reduction of CCL4-induced increase of serum ALT level at 2 mg/kg, ip administered 0.5 hrs before CCL4 challenge measured after 16 hrs; assay type: functional; conditions: route intraperitoneal; summary of the method: as §2
Mus musculus [7] = test: Hepatoprotective activity in Kunming mouse assessed as reduction of CCL4-induced increase of serum AST level at 2 mg/kg, ip administered 0.5 hrs before CCL4 challenge measured after 16 hrs; assay type: functional; conditions: route intraperitoneal; summary of the method: as §2
Mus musculus [8] = test: Hepatoprotective activity in Kunming mouse assessed as reduction of CCL4-induced increase of serum ALT level at 4 mg/kg, ip administered 0.5 hrs before CCL4 challenge measured after 16 hrs; assay type: functional; conditions: route intraperitoneal; summary of the method: as §2
Mus musculus [9] = test: Hepatoprotective activity in Kunming mouse assessed as reduction of CCL4-induced increase of serum AST level at 4 mg/kg, ip administered 0.5 hrs before CCL4 challenge measured after 16 hrs; assay type: functional; conditions: route intraperitoneal; summary of the method: as §2
Mus musculus [10] = test: In vivo metabolic stability in Kunming mouse assessed as 5-(4-hydroxyphenyl)-3H-1,2-dithiole-3-thione level in plasma at 10 mg/kg, ip measured up to 8 hrs by HPLC analysis; assay type: ADME, organism-based; set-up: dose 10 mg/kg, route intraperitoneal
Summary of the method: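 Male Kunming mice, ten groups of four, given 10.00 mg/kg ip. Orbital blood (0.5 mL) taken into heparinized tubes at 0.02–8 h. Plasma precipitated with 2 volumes acetonitrile, sonicated, centrifuged, and analysed by HPLC at 354 nm. Plasma calibration curve spans 0.05–31.11 with six points; QC at three levels.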

| solubility at 24 h [1] [µg/mL] | Stability [2] | Stability [3] | Stability (Plasma) | Stability (Mus musculus [10]) | Compound | Activity (Mus musculus [4]) [IU/L] | Activity (Mus musculus [5]) [IU/L] | Activity (Mus musculus [6]) [IU/L] | Activity (Mus musculus [7]) [IU/L] | Activity (Mus musculus [8]) [IU/L] | Activity (Mus musculus [9]) [IU/L] |
| --- | --- | --- | --- | --- | --- | --- | --- | --- | --- | --- | --- |
| 2300 | Stable | Stable | Stable | – | S=c1cc(-c2ccc(OCC[n+]3ccccc3)cc2)ss1.[Br-] | 426.1 | 559.2 | 630.1 | 617.8 | 685 | 784.3 |
| > 20000 | Stable | Stable | Stable | Stable | CN(C)CCOc1ccc(-c2cc(=S)ss2)cc1.Cl | 216.5 | 310.9 | 109.7 | 215.7 | 171.6 | 284.1 |
| > 20000 | Stable | Stable | Stable | – | Cl.S=c1cc(-c2ccc(OCCN3CCOCC3)cc2)ss1 | 595.4 | 851.7 | 468 | 552.5 | 457.7 | 824.9 |
| > 20000 | Stable | Stable | Stable | – | Cl.S=c1cc(-c2ccc(OCCN3CCCCC3)cc2)ss1 | 169.3 | 920.6 | 259.6 | 416.8 | 382.9 | 423.9 |
| > 20000 | Stable | Stable | Stable | – | Cl.S=c1cc(-c2ccc(OCCN3CCCC3)cc2)ss1 | 416.6 | 501.2 | 535.9 | 582.9 | 561.5 | 607.8 |
| 2800 | Stable | Stable | Stable | – | CN(C)c1cc[n+](CCOc2ccc(-c3cc(=S)ss3)cc2)cc1.[Br-] | – | – | – | – | – | – |
| < 130 | Stable | Stable | Stable | – | Oc1ccc(-c2cc(=S)ss2)cc1 | – | – | – | – | – | – |
| < 10 | Stable | Stable | Stable | – | COc1ccc(-c2cc(=S)ss2)cc1 [ANETHOLTRITHION] | 150.7 | 269.6 | 112.4 | 265.9 | 177.2 | 407.1 |
| 3500 | Stable | Stable | Stable | – | CC[N+](CC)(CC)CCOc1ccc(-c2cc(=S)ss2)cc1.[Br-] | – | – | – | – | – | – |

From ChEMBL document CHEMBL1177860, “Design, synthesis, and pharmacological evaluation of the aqueous prodrugs of desmethyl anethole trithione with hepatoprotective activity” (Eur J Med Chem, 2010)
